# Assay results reported in ChEMBL document CHEMBL4020842, “Discovery of N1-(4-((7-Cyclopentyl-6-(dimethylcarbamoyl)-7 H-pyrrolo[2,3- d]pyrimidin-2-yl)amino)phenyl)- N8-hydroxyoctanediamide as a Novel Inhibitor Targeting Cyclin-dependent Kinase 4/9 (CDK4/9) and Histone Deacetlyase1 (HDAC1) against Malignant Cancer” (J Med Chem, 2018).
# pIC50: −log10 of the molar value. Active and inactive are the calls of the source. The rule behind the calls is not given here.
# Key:
# A549 [1] = experiment: Induction of apoptosis in human A549 cells assessed as live cells at 1 uM after 48 hrs by annexin V-FITC/propidium iodide staining based flow cytometry (reference value: 92.7%); assay type: functional
# T47D [2] = experiment: Induction of apoptosis in human T47D cells assessed as early apoptotic cells at 5 uM after 48 hrs by annexin V-FITC/propidium iodide staining based flow cytometry (reference value: 7.7%); assay type: functional
# T47D [3] = experiment: Induction of apoptosis in human T47D cells assessed as late apoptotic cells at 10 uM after 48 hrs by annexin V-FITC/propidium iodide staining based flow cytometry (reference value: 6.16%); assay type: functional
# MDA-MB-231 [4] = experiment: Induction of apoptosis in human MDA-MB-231 cells assessed as live cells at 1 uM after 48 hrs by annexin V-FITC/propidium iodide staining based flow cytometry (reference value: 98.1%); assay type: functional
# A549 [5] = experiment: Cytotoxicity against human A549 cells assessed as reduction in cell viability after 72 hrs by CCK8 assay; assay type: functional, cell-based; details: A549, 72 h
# A549 [6] = experiment: Cell cycle arrest in human A549 cells assessed as decrease in S-phase at 625 nM after 24 hrs by propidium iodide staining based flow cytometry; assay type: functional
# Procedure, shortened: (§1)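 Cells were exposed for 24 h to a range of concentrations (625 nM, 2.5 and 10 µM), with DMSO vehicle as control. They were then stained with propidium iodide and analysed by flow cytometry to obtain the percentages of cells in G0/G1, S and G2 phases.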
# NCI-H460 [7] = experiment: Cell cycle arrest in human NCI-H460 cells assessed as decrease in S-phase at 625 nM after 24 hrs by propidium iodide staining based flow cytometry; assay type: functional; procedure, shortened: as §1
# [8] = molecular target: CDK3/Cyclin E (Homo sapiens) (UniProt P24864+Q00526); experiment: Inhibition of recombinant human full length C-terminal 6His-tagged CDK3/N-terminal GST-tagged Cyclin-E co-expressed in baculovirus infected sf21 cells at 1 uM relative to control
# [9] = molecular target: Cyclin-dependent kinase 2/cyclin E1 (Homo sapiens) (UniProt P24864+P24941); experiment: Inhibition of recombinant human full length C-terminal 6His-tagged CDK2/N-terminal GST-tagged Cyclin-E co-expressed in baculovirus infected sf21 cells at 1 uM using histone H1 substrate in presence of [gamma33P]ATP after 10 mins by scintillation counting method relative to control
# MDA-MB-231 [10] = experiment: Cytotoxicity against human MDA-MB-231 cells assessed as reduction in cell viability after 72 hrs by CCK8 assay; assay type: functional, cell-based; details: MDA-MB-231, 72 h
# HepG2 = experiment: Induction of apoptosis in human HepG2 cells assessed as necrotic cells at 1 uM after 48 hrs by annexin V-FITC/propidium iodide staining based flow cytometry (reference value: 2.32%); assay type: functional
# Hep 3B2 [11] = experiment: Induction of apoptosis in human Hep3B cells assessed as necrotic cells at 10 uM after 48 hrs by annexin V-FITC/propidium iodide staining based flow cytometry (reference value: 4.97%); assay type: functional
# Hep 3B2 [12] = experiment: Induction of apoptosis in human Hep3B cells assessed as live cells at 1 uM after 48 hrs by annexin V-FITC/propidium iodide staining based flow cytometry (reference value: 97.9%); assay type: functional
# Hep 3B2 [13] = experiment: Induction of apoptosis in human Hep3B cells assessed as early apoptotic cells at 1 uM after 48 hrs by annexin V-FITC/propidium iodide staining based flow cytometry (reference value: 1.91%); assay type: functional
# Hep 3B2 [14] = experiment: Induction of apoptosis in human Hep3B cells assessed as necrotic cells at 1 uM after 48 hrs by annexin V-FITC/propidium iodide staining based flow cytometry (reference value: 4.97%); assay type: functional
# NCI-H460 [15] = experiment: Induction of apoptosis in human NCI-H460 cells after 48 hrs by annexin V-FITC/propidium iodide staining based flow cytometry; assay type: functional, cell-based
# T47D [16] = experiment: Downregulation of CDK4 protein expression in human T47D cells after 48 hrs by Western blot method; assay type: functional, cell-based
# Procedure, shortened: (§2)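 Treated cells were lysed and CDK4 and cyclin D1 protein levels were assessed by Western blot.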
# T47D [17] = experiment: Downregulation of Cyclin-D1 protein expression in human T47D cells after 48 hrs by Western blot method; assay type: functional, cell-based; procedure, shortened: as §2
# A549 [18] = experiment: Downregulation of Cyclin-D1 protein expression in human A549 cells after 48 hrs by Western blot method; assay type: functional, cell-based; procedure, shortened: as §2
# Histone deacetylase 1 [19] = molecular target: T1, Histone deacetylase 1 (Homo sapiens, UniProt Q13547); experiment: Inhibition of HDAC1 in human A549 cells assessed as increase in acetylated-histone H3 level at 1 to 5 uM after 48 hrs by Western blot method; assay type: cell-based
# NCI-H460 [20] = experiment: Induction of apoptosis in human NCI-H460 cells assessed as caspase-3 cleavage after 48 hrs by Western blot method; assay type: functional, cell-based
# Procedure, shortened: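 Cells were treated with or without test agent, alongside a control, for 48h. They were then lysed and analysed by Western blot for Bcl-2 protein and cleaved caspase 3.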
# Histone deacetylase 1 [21] = molecular target: T1, Histone deacetylase 1; experiment: Inhibition of HDAC1 in human A549 cells assessed as increase in p53 phosphorylation at Ser15 residue at 1 to 5 uM after 48 hrs by Western blot method; assay type: cell-based
# A549 [22] = experiment: Inhibition of CDK4 protein expression in human A549 cells at 0.1 to 1 uM after 24 hrs by immunofluorescence assay; assay type: functional, cell-based
# Procedure, shortened: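 Cells treated 24 h with test compound or vehicle. For the CDK4 read-out the compound was used at 100 nM, and for acetyl-histone H3 at 1 µM. CDK4 and acetyl-histone H3 were then detected by immunofluorescence staining and compared with vehicle-treated cells.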
# [23] = Aqueous solubility in pH 7.4 PBS buffer at 1 mg sonicated for 24 hrs and incubated under unstirred condition for 24 hrs by HPLC method; assay type: physicochemical
# [24] = Cmax in Sprague-Dawley rat at 20 mg/kg, iv administered as single dose by HPLC analysis; assay type: ADME, organism-based; design: dose 20 mg/kg, route intravenous; details: in vivo
# [25] = AUC (0 to infinity) in Sprague-Dawley rat at 20 mg/kg, ip administered as single dose by HPLC analysis; assay type: ADME, organism-based; design: dose 20 mg/kg, time infinity, route intraperitoneal; details: in vivo
# [26] = Tmax in Sprague-Dawley rat at 20 mg/kg, ip administered as single dose by HPLC analysis; assay type: ADME, organism-based; details: in vivo
# [27] = Cmax in Sprague-Dawley rat at 20 mg/kg, po administered as single dose by HPLC analysis; assay type: ADME, organism-based; design: dose 20 mg/kg, route oral; details: in vivo
# Rattus norvegicus = experiment: Apparent volume of distribution at steady state in Sprague-Dawley rat at 20 mg/kg, po administered as single dose by HPLC analysis; assay type: ADME, organism-based; details: in vivo
# 4T1 [28] = experiment: Antitumor activity against mouse Fluc-labeled 4T1 cells implanted in Balb/c mouse assessed as reduction in tumor weight at 90 mg/kg, ip administered daily for 18 days measured after 8 to 25 days; assay type: functional, organism-based
# Procedure, shortened: (§3)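 Luciferase (Fluc) reporter introduced into 4T1 cells by lentiviral transduction. Cells implanted orthotopically into mammary fat pads of female BALB/c mice aged 6–8 weeks. Once tumours averaged 100 mm3, dosing was daily by IP injection. Bioluminescence imaging was done at days 8 and 25 to reflect viable tumour cell number. Tumour weight was recorded at study end.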
# 4T1 [29] = experiment: Antitumor activity against mouse Fluc-labeled 4T1 cells implanted in Balb/c mouse assessed as reduction in tumor weight at 130 mg/kg, ip administered daily for 18 days measured after 8 to 25 days; assay type: functional, organism-based; procedure, shortened: as §3
# Mus musculus = experiment: Downregulation of Bcl2 level in tumor of Balb/c mouse implanted with mouse Fluc-labeled 4T1 cells at 90 to 130 mg/kg, […] daily for 18 days by immunohistochemical analysis; assay type: functional, organism-based
# T1 sequence (Q13547 whole entry): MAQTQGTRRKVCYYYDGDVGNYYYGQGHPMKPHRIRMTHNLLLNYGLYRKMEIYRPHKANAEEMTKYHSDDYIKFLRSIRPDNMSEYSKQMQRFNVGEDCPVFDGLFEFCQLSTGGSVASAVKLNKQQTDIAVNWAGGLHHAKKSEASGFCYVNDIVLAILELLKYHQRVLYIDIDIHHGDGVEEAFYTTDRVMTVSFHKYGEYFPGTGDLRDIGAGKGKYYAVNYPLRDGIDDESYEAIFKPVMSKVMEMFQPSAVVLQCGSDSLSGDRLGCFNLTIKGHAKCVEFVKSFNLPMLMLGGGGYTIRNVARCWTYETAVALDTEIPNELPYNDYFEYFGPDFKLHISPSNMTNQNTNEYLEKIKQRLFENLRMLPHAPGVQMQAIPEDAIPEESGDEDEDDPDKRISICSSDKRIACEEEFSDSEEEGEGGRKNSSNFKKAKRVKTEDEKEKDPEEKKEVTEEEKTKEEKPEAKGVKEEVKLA
# Chain of CDK3/Cyclin E (Homo sapiens) (P24864 whole entry, looked up): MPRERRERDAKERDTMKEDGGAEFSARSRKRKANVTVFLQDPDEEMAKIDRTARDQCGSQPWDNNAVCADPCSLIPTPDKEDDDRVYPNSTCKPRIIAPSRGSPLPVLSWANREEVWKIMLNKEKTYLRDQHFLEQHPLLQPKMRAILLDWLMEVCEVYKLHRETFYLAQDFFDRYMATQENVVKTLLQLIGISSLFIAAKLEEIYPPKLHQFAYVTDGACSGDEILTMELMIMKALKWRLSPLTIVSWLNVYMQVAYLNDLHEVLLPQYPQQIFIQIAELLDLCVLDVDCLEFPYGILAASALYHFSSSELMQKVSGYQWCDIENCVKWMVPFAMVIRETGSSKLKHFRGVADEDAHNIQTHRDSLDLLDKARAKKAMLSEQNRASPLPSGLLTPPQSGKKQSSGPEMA
# Chain of CDK3/Cyclin E (Homo sapiens) (Q00526 whole entry, looked up): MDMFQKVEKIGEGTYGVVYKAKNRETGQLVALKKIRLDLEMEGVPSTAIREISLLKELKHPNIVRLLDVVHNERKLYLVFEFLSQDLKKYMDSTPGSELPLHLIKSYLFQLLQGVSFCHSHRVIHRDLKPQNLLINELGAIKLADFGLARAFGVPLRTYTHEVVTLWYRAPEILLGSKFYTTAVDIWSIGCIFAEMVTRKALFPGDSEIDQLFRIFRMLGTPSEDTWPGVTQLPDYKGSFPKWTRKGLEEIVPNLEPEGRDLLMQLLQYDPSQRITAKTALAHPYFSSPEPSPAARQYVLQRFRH
smiles,measurement,setting,value
CN(C)C(=O)c1cc2cnc(Nc3ccc(NC(=O)CCCCCCC(=O)NO)cc3)nc2n1C1CCCC1,Activity,A549 [1],90.9%
same,Activity,T47D [2],14.1%
same,Activity,T47D [3],17.1%
same,Activity,MDA-MB-231 [4],95.6%
same,pIC50,A549 [5],5.88
same,Activity,A549 [6],Active
same,Activity,NCI-H460 [7],Active
same,inhibition,[8],68%
same,inhibition,[9],66%
same,pIC50,MDA-MB-231 [10],5.73
same,Activity,HepG2,3.95%
same,Activity,Hep 3B2 [11],3.02%
same,Activity,Hep 3B2 [12],85.8%
same,Activity,Hep 3B2 [13],3.82%
same,Activity,Hep 3B2 [14],3.3%
same,Activity,NCI-H460 [15],Dose-dependent effect
same,Activity,T47D [16],Dose-dependent effect
same,Activity,T47D [17],Dose-dependent effect
same,Activity,A549 [18],Dose-dependent effect
same,inhibition,Histone deacetylase 1 [19],Active
same,Activity,NCI-H460 [20],Active
same,inhibition,Histone deacetylase 1 [21],Active
same,inhibition,A549 [22],Active
same,solubility at 24 h,[23],0.35 µg/mL
same,Cmax,[24],3850 ng/mL
same,AUC(0-inf),[25],2130 ng·h/mL
same,Tmax,[26],15.7 min
same,Cmax,[27],137 ng/mL
same,Vdss(app),Rattus norvegicus,431.52 L/kg
same,Activity,4T1 [28],Active
same,Activity,4T1 [29],Active
same,Activity,Mus musculus,Active
